Test results from ChEMBL document CHEMBL1122631, “2,3,4,4a,5,9b-Hexahydro-1H-indeno[1,2-b]pyridines: potential antidepressants” (J Med Chem, 1984).
Several values for one entry are separate records, joined by “and”; a condition that tells them apart may be missing. Identical values can stand only once.

How the values were obtained:
[1] = Acute toxicity in mice, after intraperitoneal administration.; format: organism-based; conditions: mouse, in vivo, ip
Procedure, shortened: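 Mice, groups of 10, given compound suspended in 1% methylcellulose ip at 10 mL/kg, then housed with food and water ad libitum. Observed hourly up to 6 h; deaths recorded at 24 and 48 h.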

[2] = species: Rattus norvegicus; assay: Compound was tested for inhibition of uptake of [14C]5-HT (5-HT) into rat whole brain, in vitro.; format: functional
Procedure, shortened: (§1)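 Rat brain synaptosomes (Whittaker method) incubated with labelled monoamine (1 × 10^-7 mol final) at 37 °C with or without drug. [14C]NE and [14C]5-HT uptake in Krebs-Henseleit bicarbonate pH 7.4 with 11 mmol glucose; [3H]DA uptake in phosphate buffer, corpus striatum synaptosomes. Time: 5 min whole brain, 10 min hypothalamus. Nonspecific binding at 0 °C; membrane filtration, scintillation counting; IC50 from 3–4 concentrations, at least triplicate.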

[3] = species: Rattus norvegicus; assay: Compound was tested for inhibition of uptake of [14C]norepinephrine (NE) into rat brain hypothalamus, in vitro.; format: functional; procedure, shortened: as §1
[4] = species: Rattus norvegicus; assay: Compound was tested for inhibition of uptake of [3H]dopamine (DA) into rat corpus striatum, in vitro.; format: functional; procedure, shortened: as §1
[5] = system: Mus musculus; assay: Prevention of tetrabenazine induced ptosis in mice following i.p. administration.; format: functional; conditions: ip
Procedure, shortened: (§2)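 Mice given compound ip in 1% methylcellulose (10 mL/kg), 30 min before tetrabenazine 40 mg/kg base ip; solvent+TBZ control per test. Ptosis scored 30 min after TBZ (+1 min) as 100/50/0% (closed/half/open), not normalized.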

[6] = species: Rattus norvegicus; assay: Compound was tested for inhibition of uptake of [14C]norepinephrine (NE) into rat brain hypothalamus, in vitro; Not determined.; format: functional; procedure, shortened: as §1
[7] = species: Rattus norvegicus; assay: Compound was tested for inhibition of uptake of [14C]5-HT (5-HT) into rat whole brain, in vitro; Not determined.; format: functional; procedure, shortened: as §1
[8] = Therapeutic index (TI), ratio of LD50 and ED50 (TBZ) in mice after i.p. administration; conditions: mouse, in vivo, ip
[9] = system: Mus musculus; assay: Antidepressant activity was measured by the prevention of tetrabenazine (TBZ) induced ptosis in mice after intraperitoneal administration of the compound.; format: functional; conditions: ip; procedure, shortened: as §2
[10] = system: Mus musculus; assay: Prevention of tetrabenazine (TBZ)-induced ptosis in mice after intraperitoneal administration.; format: functional, organism-based; procedure, shortened: as §2
[11] = Compound was tested for acute toxicity in mice, after intravenous administration of the compound.; format: organism-based; conditions: mouse, in vivo
[12] = system: Rattus norvegicus; assay: Ability to inhibit re uptake of [14C]norepinephrine in synaptosomes from rat whole brain, was determined 1 h after peroral administration of 80 mg of compound.; format: functional, organism-based
Procedure, shortened: (§3)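 Ex vivo/in vitro: rats dosed orally or ip, killed 1 h later; whole-brain synaptosomes from a pool of n=3 rats; [14C]NE or [14C]5-HT uptake (Krebs-Henseleit bicarbonate, pH 7.4, 11 mmol glucose; 1 × 10^-7 mol labelled amine, 37 °C, 5 min), filtration, scintillation counting; quadruplicate determinations, mean ± SD as % of control-animal uptake.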

[13] = system: Rattus norvegicus; assay: Ability to inhibit re uptake of [14C]-5-HT in synaptosomes from rat whole brain, was determined 1 h after intraperitoneal administration of 80 mg of compound.; format: functional; procedure, shortened: as §3
[14] = Partition coefficient (logP); format: physicochemical; conditions: octanol/water
[15] = system: Rattus norvegicus; assay: Ability to inhibit re uptake of [14C]5-HT in synaptosomes from rat whole brain, was determined 1 h after peroral administration of 80 mg of compound.; format: functional, organism-based; procedure, shortened: as §3
[16] = system: Rattus norvegicus; assay: Ability to inhibit re uptake of [14C]norepinephrine in synaptosomes from rat whole brain, was determined 1 hr after peroral administration of 80 mg of compound.; format: functional; procedure, shortened: as §3

| Structure (SMILES) | LD50 [1] | IC50 [2] | IC50 [3] | IC50 [4] | ED50 [5] | IC50 [6] | IC50 [7] | selectivity ratio [8] | further results |
| --- | --- | --- | --- | --- | --- | --- | --- | --- | --- |
| Nc1ccc([C@H]2c3ccccc3[C@H]3NCCC[C@@H]23)cc1 | 20 mg/kg | 20000 nM | 180 nM | 330 nM | 3 mg/kg |  |  |  |  |
| COc1ccc2c(c1)[C@@H](c1ccc(C)cc1)[C@@H]1CCCN[C@H]21 |  |  |  |  |  | No compound available | No compound available |  |  |
| c1ccc([C@@H]2c3ccccc3[C@H]3NCCC[C@@H]23)cc1 | 27 mg/kg | ~100000 nM | 18 nM | 20 nM | 0.7 mg/kg |  |  | 39 |  |
| COc1ccc([C@@H]2c3ccccc3[C@@H]3[C@H]2CCCN3C)cc1 | 95 mg/kg |  |  |  |  |  |  | 19 | ED50 [9]: 5 mg/kg |
| COc1cc2c(cc1OC)[C@H]1NCCC[C@H]1[C@H]2c1cccnc1 |  |  |  |  |  |  |  |  | ED50 [10]: No activity detected up to a dose of 1/5 LD50 ip in mice; LD50 [11]: 30 mg/kg |
| COc1ccc([C@H]2c3ccccc3[C@@H]3[C@H]2CCCN3C)cc1 |  |  |  |  |  | No compound available | No compound available |  |  |
| CN1CCC[C@H]2[C@H](c3ccc(O)cc3)c3ccccc3[C@H]21 | 178 mg/kg |  |  |  |  |  |  | 36 | ED50 [9]: 5 mg/kg |
| Cc1ccc([C@@H]2c3ccccc3[C@@H]3[C@H]2CCCN3C)cc1 | 232 mg/kg | > 100000 nM | 65 nM | 90 nM | 3 mg/kg |  |  | 77 | Uptake [12]: > 90% (2×) and 76.3%; Uptake [13]: > 90%; logP [14]: 3.83; Uptake [15]: > 90% (2×) and 88.1% |
| CCCCOc1ccc([C@H]2c3ccccc3[C@@H]3[C@H]2CCCN3C)cc1 |  |  |  |  |  | No compound available | No compound available |  |  |
| CN1CCC[C@H]2[C@H](c3ccccc3)c3ccccc3[C@H]21 | 74 mg/kg | ~100000 nM | 12 nM | 100 nM | 0.4 mg/kg |  |  | 185 |  |
| Nc1ccc([C@@H]2c3cc(O)ccc3[C@H]3NCCC[C@@H]23)cc1 | 150 mg/kg | 1600 nM | 15 nM | 46 nM | 0.1 mg/kg |  |  | 1500 | Uptake [16]: > 90%; Uptake [13]: > 90%; logP [14]: 1.91; Uptake [15]: > 90% |
| COc1cc2c(cc1OC)[C@H]1NCCC[C@H]1[C@@H]2c1ccc(N)cc1 |  |  |  |  |  | No compound available | No compound available |  |  |
| COc1cc2c(cc1OC)[C@@H]1[C@@H](CCCN1C)[C@@H]2c1ccccc1 |  |  |  |  |  | No compound available | No compound available |  |  |
| COc1ccc2c(c1)[C@@H](c1ccc(C(C)C)cc1)[C@@H]1CCCN[C@H]21 |  |  |  |  |  | No compound available | No compound available |  |  |
| c1ccc2c(c1)[C@@H](c1ccncc1)[C@@H]1CCCN[C@H]21 | 20 mg/kg |  |  |  |  |  |  | 10 | ED50 [9]: 2 mg/kg |
| CN1CCC[C@H]2[C@H](c3ccc(N)cc3)c3ccccc3[C@H]21 | 50 mg/kg | ~100000 nM | 110 nM | 240 nM | 0.1 mg/kg |  |  | 500 |  |
| Oc1ccc([C@@H]2c3ccccc3[C@H]3NCCC[C@@H]23)cc1 | 30 mg/kg |  |  |  |  |  |  | 15 | ED50 [9]: 2 mg/kg |
